Consider two compounds from ChEMBL document CHEMBL1133704, “Synthesis, biodistribution, and primate imaging of fluorine-18 labeled 2beta-carbo-1'-fluoro-2-propoxy-3beta-(4-chlorophenyl)tr opanes. Ligands for the imaging of dopamine transporters by positron emission tomography” (J Med Chem, 2000).

The target in data set [1] is Sodium-dependent dopamine transporter (Homo sapiens, UniProt Q01959). Briefly: Inhibition constant against [N-methyl-3H]WIN-35428 in murine kidney cells transfected with human dopamine transporter. It is filed as cell-based. A digest of the protocol:
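Membranes from a kidney cell line stably expressing human DAT. Buffer: 0.03 M phosphate, pH 7.4, with 0.32 M sucrose. Radioligand: [³H]WIN 35,428 at 2.0 nM final. Incubated 2 h at 4 °C with competitor at nine concentrations (10^-13 to 10^-6 M, triplicate). GF/B filtration, then scintillation counting. Ki taken from competition curves.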

In data set [2] the target is Sodium-dependent dopamine transporter (Rattus norvegicus, UniProt P23977). Nature of the data set: Inhibition constant in rat dopamine transporter. Summed up: (§1)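 Run by an outside screening program on membranes from rat striatum or cortex. Radioligand (2-12 nM) was incubated with 7-11 competitor concentrations. Radioligands: [N-methyl-³H]WIN 35,428 for DAT, [³H]citalopram for 5-HT transporter, [³H]desmethylimipramine for NE transporter. Ki values reported.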

Data set [3] has as its target Norepinephrine transporter (Rattus norvegicus, UniProt Q9WTR4). Nature of the data set: Inhibition constant in rat Norepinephrine transporter. A digest of the protocol: as §1
The target in data set [4] is Sodium-dependent serotonin transporter (Homo sapiens, UniProt P31645). Briefly: Inhibition constant against [3H]citalopram in murine kidney cells transfected with human serotonin transporter. It is filed as cell-based. A digest of the protocol: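 Membranes from a kidney cell line stably expressing human SERT. Buffer: 50 mM Tris, 120 mM NaCl, 5 mM KCl, pH 7.9. Radioligand: [³H]citalopram at 0.5 nM final. Incubated 1 h at 22 °C with competitor at nine concentrations (10^-13 to 10^-6 M, triplicate). Filtration, then scintillation counting. Ki taken from competition curves.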

In data set [5] the target is Sodium-dependent serotonin transporter (Rattus norvegicus, UniProt P31652). Briefly: Inhibition constant in rat serotonin transporter. Summed up: as §1
A short description of data set [6]: Ratio of inhibition of 5-HT to inhibition of dopamine (5-HT/DA); ND means no data.
Another data set relates to kidney. Briefly: Ratio of inhibition of 5-HT to inhibition of dopamine (5-HT/DA) in murine kidney cells transfected with human serotonin transporter. It is filed as cell-based.
The test system of data set [7] is Rattus norvegicus. Nature of the data set: Distribution of Radioactivity (percent injected dose per gram of tissue) in rest rat of brain after 30 min of iv administration; value ranges from 0.85-1.21. It is filed as ADME, organism-based. Conditions: in vivo, 0.5 h. Summed up:
(§2)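 Male Sprague-Dawley rats (225-300 g) under ketamine received a tail-vein dose of 50 µCi of [18F]-labeled tropane in 0.2 mL 13% EtOH/0.9% NaCl. At 5, 30, 60 or 120 min, cortex, striatum and cerebellum were dissected into tared tubes, weighed and γ-counted. "Rest of brain" was also counted. %dose/g was calculated against the diluted injected dose. Values are mean and range for three or four rats.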

Data set [8] deals with Rattus norvegicus. Nature of the data set: Distribution of Radioactivity (percent injected dose per gram of tissue) in rest rat of brain after 5 min of iv administration; value ranges from 1.19-1.53. It is filed as ADME, organism-based. Conditions: in vivo. Summed up:
as §2

Data set [9] relates to Rattus norvegicus. Nature of the data set: Distribution of Radioactivity (percent injected dose per gram of tissue) in rest rat of brain after 60 min of iv administration; value ranges from 0.36-0.52. It is filed as ADME, organism-based. Conditions: in vivo, 1 h. A digest of the protocol:
as §2

Data set [10] deals with Rattus norvegicus. Nature of the data set: Distribution of Radioactivity (percent injected dose per gram of tissue)in Rat striatum after 30 min of iv administration; value ranges from 3.57-6.08. It is filed as ADME, organism-based. Conditions: in vivo, 0.5 h. A digest of the protocol:
as §2

The subject of data set [11] is Rattus norvegicus. Briefly: Distribution of Radioactivity (percent injected dose per gram of tissue) in rest rat of brain after 120 min of iv administration; value ranges from 0.22-0.33. It is filed as ADME, organism-based. Conditions: in vivo, 2 h. Summed up: as §2
Data set [12] relates to Rattus norvegicus. Briefly: Distribution of Radioactivity (percent injected dose per gram of tissue) in Rat brain cerebellum after 5 min of iv administration; value ranges from 1.26-1.62. It is filed as ADME, organism-based. Conditions: in vivo. Summed up: as §2
In data set [13] the test system is Rattus norvegicus. Nature of the data set: Distribution of Radioactivity (percent injected dose per gram of tissue) in Rat brain cerebellum after 60 min of iv administration; value ranges from 0.32-0.48. It is filed as ADME, organism-based. Conditions: in vivo, 1 h. Summed up:
as §2

The subject of data set [14] is Rattus norvegicus. Briefly: Distribution of Radioactivity (percent injected dose per gram of tissue) in Rat brain cortex after 120 min of iv administration; value ranges from 0.22-0.33. It is filed as ADME, organism-based. Conditions: in vivo, 2 h. A digest of the protocol:
as §2

For data set [15], the system named is Rattus norvegicus. Briefly: Distribution of Radioactivity (percent injected dose per gram of tissue) in Rat brain cortex after 60 min of iv administration; value ranges from 0.51-1.09. It is filed as ADME, organism-based. Conditions: in vivo, 1 h. A digest of the protocol:
as §2

For data set [16], the system named is Rattus norvegicus. Briefly: Distribution of Radioactivity (percent injected dose per gram of tissue) in Rat striatum 5 min of iv administration; value ranges from 3.44-4.80. It is filed as ADME, organism-based. Conditions: in vivo. A digest of the protocol: as §2
For data set [17], the system named is Rattus norvegicus. Briefly: Distribution of Radioactivity (percent injected dose per gram of tissue) in Rat striatum after 120 min of iv administration; value ranges from 1.07-1.22. It is filed as ADME, organism-based. Conditions: in vivo, 2 h. A digest of the protocol: as §2
For data set [18], the system named is Rattus norvegicus. Nature of the data set: Distribution of Radioactivity (percent injected dose per gram of tissue) in Rat striatum after 60 min of iv administration; value ranges from 2.07-2.83. It is filed as ADME, organism-based. Conditions: in vivo, 1 h. A digest of the protocol:
as §2

In data set [19] the test system is Rattus norvegicus. Nature of the data set: Distribution of Radioactivity (percent injected dose per gram of tissue) in Rat brain cortex after 30 min of iv administration; value ranges from 2.47-3.09. Conditions: in vivo, 0.5 h. It is filed as ADME, organism-based. Summed up:
as §2

The test system of data set [20] is Rattus norvegicus. Nature of the data set: Distribution of Radioactivity (percent injected dose per gram of tissue) in Rat brain cortex after 5 min of iv administration; value ranges from 2.47-3.09. Conditions: in vivo. It is filed as ADME, organism-based. A digest of the protocol:
as §2

Data set [21] has as its system Rattus norvegicus. Nature of the data set: Distribution of Radioactivity (percent injected dose per gram of tissue) in Rat brain cerebellum after 120 min of iv administration; value ranges from 0.19-0.25. It is filed as ADME, organism-based. Conditions: in vivo, 2 h. Summed up:
as §2

The nature of data set [22]: Ratio of Distribution of Radioactivity (percent injected dose per gram of tissue) in striatum to cerebellum of brain after 5 min of iv administration; value ranges from 2.49-3.81. Conditions: in vivo. It is filed as ADME, organism-based.
Data set [23] is described as follows: Ratio of Distribution of Radioactivity (percent injected dose per gram of tissue) in striatum to cerebellum of brain after 60 min of iv administration; value ranges from 4.43-6.93. It is filed as ADME, organism-based. Conditions: in vivo, 1 h.
A short description of data set [24]: Ratio of Distribution of Radioactivity (percent injected dose per gram of tissue) in striatum to cerebellum of brain after 30 min of iv administration; value ranges from 3.83-4.94. Conditions: in vivo, 0.5 h. It is filed as ADME, organism-based.
Data set [25] in a line: Ratio of Distribution of Radioactivity (percent injected dose per gram of tissue) in striatum to cortex of brain after 60 min of iv administration; value ranges from 2.59-4.06. It is filed as ADME, organism-based. Conditions: in vivo, 1 h.
Data set [26] in a line: Ratio of Distribution of Radioactivity (percent injected dose per gram of tissue) in striatum to cerebellum of brain after 120 min of iv administration; value ranges from 4.64-6.14. It is filed as ADME, organism-based. Conditions: in vivo, 2 h.
A short description of data set [27]: Ratio of Distribution of Radioactivity (percent injected dose per gram of tissue) in striatum to cortex of brain after 120 min of iv administration; value ranges from 2.61-3.24. It is filed as ADME, organism-based. Conditions: in vivo, 2 h.
The nature of data set [28]: Ratio of Distribution of Radioactivity (percent injected dose per gram of tissue) in striatum to cortex of brain after 5 min of iv administration; value ranges from 1.32-1.94. It is filed as ADME, organism-based. Conditions: in vivo.
Data set [29] concerns Rattus norvegicus. Nature of the data set: Distribution of Radioactivity (percent injected dose per gram of tissue) in Rat brain cerebellum after 30 min of iv administration; value ranges from 0.75-1.23. It is filed as ADME, organism-based. Conditions: in vivo, 0.5 h. Summed up: as §2
The nature of data set [30]: Ratio of Distribution of Radioactivity (percent injected dose per gram of tissue) in striatum to cortex of brain after 30 min of iv administration; value ranges from 1.67-2.85. Conditions: in vivo, 0.5 h. It is filed as ADME, organism-based.

Sequence of Sodium-dependent dopamine transporter (Homo sapiens, UniProt Q01959) (Q01959 whole entry): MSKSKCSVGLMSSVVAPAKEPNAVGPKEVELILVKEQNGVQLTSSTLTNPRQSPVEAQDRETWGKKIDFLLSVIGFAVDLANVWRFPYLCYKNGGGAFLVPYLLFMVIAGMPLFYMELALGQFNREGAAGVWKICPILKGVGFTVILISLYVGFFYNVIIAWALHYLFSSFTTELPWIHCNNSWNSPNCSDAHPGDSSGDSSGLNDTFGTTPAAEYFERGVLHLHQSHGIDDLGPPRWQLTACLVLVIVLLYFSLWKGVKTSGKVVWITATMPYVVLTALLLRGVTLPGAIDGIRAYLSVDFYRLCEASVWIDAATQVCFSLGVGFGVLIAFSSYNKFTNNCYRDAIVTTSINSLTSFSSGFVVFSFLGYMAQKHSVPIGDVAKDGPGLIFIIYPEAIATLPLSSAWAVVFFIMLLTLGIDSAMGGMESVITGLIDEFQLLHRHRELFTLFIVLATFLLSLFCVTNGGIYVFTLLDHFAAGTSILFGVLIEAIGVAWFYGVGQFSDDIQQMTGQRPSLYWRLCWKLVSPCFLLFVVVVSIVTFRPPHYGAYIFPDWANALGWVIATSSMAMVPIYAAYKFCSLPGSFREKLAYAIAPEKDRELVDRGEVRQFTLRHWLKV
Sequence of Norepinephrine transporter (Q9WTR4 whole entry): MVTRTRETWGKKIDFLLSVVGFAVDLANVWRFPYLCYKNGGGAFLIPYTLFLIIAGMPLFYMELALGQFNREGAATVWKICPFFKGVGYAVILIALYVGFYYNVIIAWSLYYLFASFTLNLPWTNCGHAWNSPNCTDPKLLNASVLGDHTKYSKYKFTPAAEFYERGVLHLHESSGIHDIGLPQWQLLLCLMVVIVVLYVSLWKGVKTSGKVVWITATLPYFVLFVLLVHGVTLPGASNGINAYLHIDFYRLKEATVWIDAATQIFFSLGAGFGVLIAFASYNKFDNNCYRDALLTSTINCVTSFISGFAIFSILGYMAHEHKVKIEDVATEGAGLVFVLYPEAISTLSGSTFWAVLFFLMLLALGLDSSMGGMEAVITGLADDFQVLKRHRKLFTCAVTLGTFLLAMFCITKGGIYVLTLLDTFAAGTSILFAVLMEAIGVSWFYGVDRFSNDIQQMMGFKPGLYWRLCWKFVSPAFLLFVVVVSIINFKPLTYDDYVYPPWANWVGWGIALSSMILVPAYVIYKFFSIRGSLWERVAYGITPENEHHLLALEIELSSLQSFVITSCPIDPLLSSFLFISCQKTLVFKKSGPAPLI
Sequence of Sodium-dependent serotonin transporter (Rattus norvegicus, UniProt P31652) (P31652 whole entry): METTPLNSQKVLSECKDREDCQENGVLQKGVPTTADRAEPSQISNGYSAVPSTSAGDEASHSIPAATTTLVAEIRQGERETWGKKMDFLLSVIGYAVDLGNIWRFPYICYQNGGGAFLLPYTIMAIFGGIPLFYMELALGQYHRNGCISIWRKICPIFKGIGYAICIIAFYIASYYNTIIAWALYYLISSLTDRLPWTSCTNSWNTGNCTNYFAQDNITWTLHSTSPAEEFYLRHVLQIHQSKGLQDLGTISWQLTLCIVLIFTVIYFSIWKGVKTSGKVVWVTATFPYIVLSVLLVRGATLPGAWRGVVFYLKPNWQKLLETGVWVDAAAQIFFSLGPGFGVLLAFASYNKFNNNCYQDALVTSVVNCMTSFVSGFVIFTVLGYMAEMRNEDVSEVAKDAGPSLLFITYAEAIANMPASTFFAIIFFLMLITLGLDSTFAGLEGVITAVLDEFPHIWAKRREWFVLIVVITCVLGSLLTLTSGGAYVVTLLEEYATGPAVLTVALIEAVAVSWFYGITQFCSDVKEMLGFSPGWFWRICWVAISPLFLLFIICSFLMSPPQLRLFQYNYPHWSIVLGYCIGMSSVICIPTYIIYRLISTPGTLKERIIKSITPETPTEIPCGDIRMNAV
Sequence of Sodium-dependent serotonin transporter (Homo sapiens, UniProt P31645) (P31645 whole entry): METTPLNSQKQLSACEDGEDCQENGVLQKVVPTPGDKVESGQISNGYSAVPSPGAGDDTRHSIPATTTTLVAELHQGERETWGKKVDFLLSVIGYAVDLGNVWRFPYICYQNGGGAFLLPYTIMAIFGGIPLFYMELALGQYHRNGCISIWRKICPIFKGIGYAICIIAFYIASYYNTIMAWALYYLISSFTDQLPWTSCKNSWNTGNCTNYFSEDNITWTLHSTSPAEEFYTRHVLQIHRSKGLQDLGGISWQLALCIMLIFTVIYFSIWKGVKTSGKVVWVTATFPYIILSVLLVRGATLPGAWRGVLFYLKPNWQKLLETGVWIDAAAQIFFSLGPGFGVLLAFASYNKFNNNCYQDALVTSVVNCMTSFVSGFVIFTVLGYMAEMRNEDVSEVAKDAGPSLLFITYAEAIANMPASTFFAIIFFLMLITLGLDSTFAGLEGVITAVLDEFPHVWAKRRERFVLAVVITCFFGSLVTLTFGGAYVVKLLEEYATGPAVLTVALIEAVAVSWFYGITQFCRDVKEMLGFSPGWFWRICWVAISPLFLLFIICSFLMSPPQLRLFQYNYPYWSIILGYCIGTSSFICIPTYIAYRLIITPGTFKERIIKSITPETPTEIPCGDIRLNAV
Sequence of Sodium-dependent dopamine transporter (Rattus norvegicus, UniProt P23977) (P23977 whole entry): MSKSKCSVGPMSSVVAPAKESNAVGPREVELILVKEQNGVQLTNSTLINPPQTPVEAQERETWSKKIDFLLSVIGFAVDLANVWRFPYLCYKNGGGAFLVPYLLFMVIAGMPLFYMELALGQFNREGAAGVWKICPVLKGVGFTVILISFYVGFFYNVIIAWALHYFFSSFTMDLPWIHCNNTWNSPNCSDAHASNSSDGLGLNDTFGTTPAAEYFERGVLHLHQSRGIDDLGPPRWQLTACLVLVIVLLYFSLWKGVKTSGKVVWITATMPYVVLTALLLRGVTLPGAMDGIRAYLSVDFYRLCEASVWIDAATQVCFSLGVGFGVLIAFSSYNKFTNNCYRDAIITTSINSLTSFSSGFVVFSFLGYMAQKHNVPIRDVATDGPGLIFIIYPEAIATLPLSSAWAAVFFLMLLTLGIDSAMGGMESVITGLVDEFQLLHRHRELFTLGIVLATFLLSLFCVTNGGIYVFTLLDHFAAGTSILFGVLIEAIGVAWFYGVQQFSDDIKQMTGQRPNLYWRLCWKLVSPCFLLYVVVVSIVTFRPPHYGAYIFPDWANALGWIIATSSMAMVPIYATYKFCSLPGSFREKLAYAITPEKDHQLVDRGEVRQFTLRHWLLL

`C[C@@H](CF)OC(=O)C1C(c2ccc(Cl)cc2)CC2CCC1N2C` (stereo partly drawn): the inhibition constant (Ki) – broadly, a measure of affinity in units of concentration, obtained from inhibition or displacement – in [1] stood at 0.67 nM; in data set [2] it was 6.06 nM; in data set [3] it was 690 nM; in [4], 85 nM; in data set [5], 137 nM. Besides, the results for the Ratio (in data set [6]; in the data set on kidney) were 23 and 127, respectively.

Regarding `C[C@H](CF)OC(=O)C1C(c2ccc(Cl)cc2)CC2CCC1N2C` (stereo partly drawn), the Biodistribution with Rattus norvegicus [7] stood at 1.03%; in the data set with Rattus norvegicus [8] it was 1.36%; in the data set on Rattus norvegicus [9], 0.45%; in the data set with Rattus norvegicus [10], 4.5%; in the data set with Rattus norvegicus [11], 0.27%; in the data set with Rattus norvegicus [12], 1.42%. Besides, the Biodistribution was found to be 0.38% in the data set on Rattus norvegicus [13]; 0.4% with Rattus norvegicus [14]; 0.77% with Rattus norvegicus [15]; 3.97% with Rattus norvegicus [16]; 1.2% in the data set on Rattus norvegicus [17]; 2.28% in the data set on Rattus norvegicus [18]. Further, the Biodistribution with Rattus norvegicus [19] was determined as 2.04%; in the data set with Rattus norvegicus [20] it was 2.76%; with Rattus norvegicus [21], 0.22%; in the data set with Rattus norvegicus [29], 0.99%. Besides, the Ki is 3.2 nM in data set [1]; 14.7 nM in data set [2]; 498 nM in [3]; 64 nM in [4]; 133 nM in data set [5]. Moreover, the “S/Cereb Ratio” value in data set [22] came out at 2.79; in data set [23] it was 6; in data set [24] it was 4.55; in data set [26] it was 5.45. For the same compound, the Ratio amounted to 9 in [6] and 20 in the data set with kidney. Further, the “S/CX Ratio” value in [25] was determined as 2.96; in data set [27] it was 3; in [28], 1.44; in data set [30] it was 2.21.
